ChEMBL document CHEMBL2157924, “Cyclobutane derivatives as novel nonpeptidic small molecule agonists of glucagon-like peptide-1 receptor” (J Med Chem, 2012)

Experiments:
[1] = biological target: T1, Glucagon-like peptide 1 receptor (Rattus norvegicus, UniProt P32301); assay: Inhibition of [125I]GLP1 (7-36) amide binding to rat GLP1R expressed in HEK293 cells; type: cell-based
T1 sequence (P32301 whole entry): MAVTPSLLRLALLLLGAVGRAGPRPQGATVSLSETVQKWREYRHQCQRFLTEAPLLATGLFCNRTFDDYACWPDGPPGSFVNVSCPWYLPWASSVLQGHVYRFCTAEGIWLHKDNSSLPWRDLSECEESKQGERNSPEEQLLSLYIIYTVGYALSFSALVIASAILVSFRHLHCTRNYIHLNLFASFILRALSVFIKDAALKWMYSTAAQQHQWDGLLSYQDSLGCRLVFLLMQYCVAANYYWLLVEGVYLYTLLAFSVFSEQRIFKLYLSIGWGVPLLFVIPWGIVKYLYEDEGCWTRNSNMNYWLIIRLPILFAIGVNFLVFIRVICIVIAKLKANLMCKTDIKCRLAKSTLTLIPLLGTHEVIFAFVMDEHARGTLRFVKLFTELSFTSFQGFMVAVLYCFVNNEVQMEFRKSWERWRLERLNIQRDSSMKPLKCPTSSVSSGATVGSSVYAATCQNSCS
Procedure, shortened: (§1)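 Membranes (17 μg protein) from HEK293 cells stably expressing rat GLP-1R were preincubated 5 h at 4 °C with FlashBlue beads (150 μg). Then 40 pM [125I]GLP-1(7−36) amide or [125I]Exendin(9−39) was added with aprotinin 2 μg/mL, leupeptin 100 μM and test compound at varied concentrations. Incubated overnight at 4 °C, then bound radioactivity counted. Mean ± SEM of two independent experiments.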

[2] = biological target: T1, Glucagon-like peptide 1 receptor; assay: Agonist activity at rat GLP1R expressed in HEK293 cells assessed as stimulation of cAMP levels incubated for 6 hrs by multiple response element/cAMP response element (MRE/CRE)-driven reporter gene assay; type: functional, cell-based
Procedure, shortened: (§2)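 Stable HEK293 line co-expressing rat GLP-1R (pCMV-Tag2B) and a luciferase reporter with 3× MRE plus 1× CRE, seeded at 40000 cells/well and cultured overnight. Compounds in DMSO or GLP-1(7−37) were added for 6 h, then cells were lysed and luciferase read (Steady-Glo). The 10 nM GLP-1 maximum was taken as 100%. Mean ± SEM of two independent experiments; some values come from a single run.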

[3] = biological target: T2, Glucagon-like peptide 1 receptor (Rattus norvegicus) (UniProt P32301); assay: Inhibition of [125I]GLP1 (7-36) amide binding to rat GLP1R expressed in HEK293 cells relative to untreated control; type: cell-based; design: concentration or dose not given beside the values; settings: concentration not given here; procedure, shortened: as §1
T2 sequence (whole entry): T1 sequence (P32301 whole entry)

[4] = biological target: T2, Glucagon-like peptide 1 receptor (Rattus norvegicus); assay: Inhibition of [125I]Exendin (9-39) binding to rat GLP1R expressed in HEK293 cells; type: cell-based; design: concentration or dose not given beside the values; settings: concentration not given here; procedure, shortened: as §1
[5] = biological target: T2, Glucagon-like peptide 1 receptor (Rattus norvegicus); assay: Agonist activity at rat GLP1R expressed in HEK293 cells assessed as stimulation of cAMP levels incubated for 6 hrs by multiple response element/cAMP response element (MRE/CRE)-driven reporter gene assay relative to 10 nM GLP1; type: functional, cell-based; procedure, shortened: as §2

| IC50 [1] [µM] | EC50 [2] [µM] | inhibition [3] [%] | inhibition [4] [%] | Efficacy [5] [%] | SMILES |
| --- | --- | --- | --- | --- | --- |
|  | > 20 | 12.1 | 2.8 | < 15 | CC(=O)Nc1ccc([C@H]2[C@](NC(=O)c3ccc(NC(=O)OC(C)(C)C)cc3)(C(=O)O)[C@@H](c3ccc(NC(C)=O)cc3)[C@]2(NC(=O)c2ccc(NC(=O)OC(C)(C)C)cc2)C(=O)O)cc1 |
|  | 9.4 | 7.45 | 2.4 | 7.5 | COc1ccc([C@H]2[C@](NC(=O)c3ccc(NC(=O)OC(C)(C)C)cc3)(C(=O)O)[C@@H](c3ccc(OC)cc3)[C@]2(NC(=O)c2ccc(NC(=O)OC(C)(C)C)cc2)C(=O)O)cc1 |
| 0.6 | 0.371 |  |  |  | COc1cc([C@H]2[C@](NC(=O)c3ccc(NC(=O)OC(C)(C)C)cc3)(C(=O)O)[C@@H](c3ccc(OC(=O)c4cccs4)c(OC)c3)[C@]2(NC(=O)c2ccc(NC(=O)OC(C)(C)C)cc2)C(=O)O)ccc1OC(=O)c1cccs1 (stereo in doubt) [listing 1 of 2 here] |
|  |  | 89.8 | 70.5 | 121 | COc1cc([C@H]2[C@](NC(=O)c3ccc(NC(=O)OC(C)(C)C)cc3)(C(=O)O)[C@@H](c3ccc(OC(=O)c4cccs4)c(OC)c3)[C@]2(NC(=O)c2ccc(NC(=O)OC(C)(C)C)cc2)C(=O)O)ccc1OC(=O)c1cccs1 (stereo in doubt) [listing 2 of 2 here] |
|  | > 20 | 27.6 | 8.3 | < 15 | COc1cc([C@H]2[C@](NC(=O)c3ccc(NC(=O)OC(C)(C)C)cc3)(C(=O)O)[C@@H](c3ccc(OC(=O)c4ccco4)c(OC)c3)[C@]2(NC(=O)c2ccc(NC(=O)OC(C)(C)C)cc2)C(=O)O)ccc1OC(=O)c1ccco1 |
| 4.3 |  | 42 | 56.3 | 16.5 | COc1cc([C@H]2[C@](NC(=O)c3ccc(NC(=O)OC(C)(C)C)cc3)(C(=O)O)[C@H](c3ccc(OC(=O)c4cccs4)c(OC)c3)[C@@]2(NC(=O)c2ccc(NC(=O)OC(C)(C)C)cc2)C(=O)O)ccc1OC(=O)c1cccs1 |
|  | 8.31 | 43.6 | < 15 | 43.6 | COc1cc([C@H]2[C@](NC(=O)c3ccc(NC(=O)OC(C)(C)C)cc3)(C(=O)O)[C@@H](c3ccc(OC(C)=O)c(OC)c3)[C@]2(NC(=O)c2ccc(NC(=O)OC(C)(C)C)cc2)C(=O)O)ccc1OC(C)=O |
|  | > 20 | 32.5 | 9.4 | < 15 | COc1cc([C@H]2[C@](NC(=O)c3ccc(NC(=O)OC(C)(C)C)cc3)(C(=O)O)[C@@H](c3ccc(NC(C)=O)c(OC)c3)[C@]2(NC(=O)c2ccc(NC(=O)OC(C)(C)C)cc2)C(=O)O)ccc1NC(C)=O |
| 1.6 | 0.847 |  |  |  | COc1cc([C@H]2[C@](NC(=O)c3ccc(NC(=O)OC(C)(C)C)cc3)(C(=O)O)[C@@H](c3ccc(OC(=O)c4cccs4)c(OC)c3)[C@]2(NC(=O)c2ccc(NC(=O)OC(C)(C)C)cc2)C(=O)O)ccc1OC(=O)c1cccs1 (stereo in doubt; 3) |

The remaining lines, values behind:

| SMILES | IC50 [1] [µM] | EC50 [2] [µM] | inhibition [3] [%] | inhibition [4] [%] | Efficacy [5] [%] |
| --- | --- | --- | --- | --- | --- |
| CCOc1cc([C@H]2[C@](NC(=O)c3ccc(NC(=O)OC(C)(C)C)cc3)(C(=O)O)[C@@H](c3ccc(OC(=O)c4cccs4)c(OCC)c3)[C@]2(NC(=O)c2ccc(NC(=O)OC(C)(C)C)cc2)C(=O)O)ccc1OC(=O)c1cccs1 | 3.1 | 0.326 | 50.2 | < 15 | 85.6 |
| COc1cc([C@H]2[C@](NC(=O)c3ccc(NC(=O)C45CC6CC(CC(C6)C4)C5)cc3)(C(=O)O)[C@@H](c3ccc(OC(=O)c4cccs4)c(OC)c3)[C@]2(NC(=O)c2ccc(NC(=O)C34CC5CC(CC(C5)C3)C4)cc2)C(=O)O)ccc1OC(=O)c1cccs1 | 8 |  | 50.7 | 46.8 | 6 |
| COc1cc([C@H]2[C@](NC(=O)c3ccc(NC(=O)OC(C)(C)C)cc3)(C(=O)O)[C@H](c3ccc(OC(=O)c4cccs4)c(OC)c3)[C@]2(NC(=O)c2ccc(NC(=O)OC(C)(C)C)cc2)C(=O)O)ccc1OC(=O)c1cccs1 | 1.3 |  | 73.4 |  | 68.2 |
| COc1cc([C@H]2[C@](NC(=O)c3ccc(NC(=O)CO)cc3)(C(=O)O)[C@@H](c3ccc(OC(=O)c4cccs4)c(OC)c3)[C@]2(NC(=O)c2ccc(NC(=O)CO)cc2)C(=O)O)ccc1OC(=O)c1cccs1 | 8.1 |  | 59.3 | 52.7 | 38 |
| CCCC(=O)Nc1ccc(C(=O)N[C@]2(C(=O)O)[C@H](c3ccc(OC(=O)c4cccs4)c(OC)c3)[C@@](NC(=O)c3ccc(NC(=O)CCC)cc3)(C(=O)O)[C@@H]2c2ccc(OC(=O)c3cccs3)c(OC)c2)cc1 | 3.4 |  | 52.4 | 48.2 | 50 |
| COc1cc([C@H]2[C@](NC(=O)c3ccc(NC(=O)C(C)NC(=O)OC(C)(C)C)cc3)(C(=O)O)[C@@H](c3ccc(OC(=O)c4cccs4)c(OC)c3)[C@]2(NC(=O)c2ccc(NC(=O)C(C)NC(=O)OC(C)(C)C)cc2)C(=O)O)ccc1OC(=O)c1cccs1 (some centres undefined) | 0.9 |  | 77.3 | 69.7 | 49 |
| COc1cc([C@H]2[C@](NC(=O)c3ccc(NC(=O)C(C)C)cc3)(C(=O)O)[C@@H](c3ccc(OC(C)=O)c(OC)c3)[C@]2(NC(=O)c2ccc(NC(=O)C(C)C)cc2)C(=O)O)ccc1OC(C)=O |  |  | 34.1 | 35.2 | 30 |
| CC(C)(C)OC(=O)Nc1ccc(C(=O)N[C@]2(C(=O)O)[C@H](c3ccc(OCc4ccccc4)cc3)[C@@](NC(=O)c3ccc(NC(=O)OC(C)(C)C)cc3)(C(=O)O)[C@@H]2c2ccc(OCc3ccccc3)cc2)cc1 |  |  | 21.2 | 9.6 | 24.8 |
| COc1cc([C@H]2[C@](NC(=O)c3ccc(NC(=O)C4CCCCC4)cc3)(C(=O)O)[C@@H](c3ccc(OC(=O)c4cccs4)c(OC)c3)[C@]2(NC(=O)c2ccc(NC(=O)C3CCCCC3)cc2)C(=O)O)ccc1OC(=O)c1cccs1 | 1 |  | 58.9 | 54.8 | 25 |
| CC(C)(C)OC(=O)Nc1ccc(C(=O)N[C@]2(C(=O)O)[C@H](c3ccc(OC(=O)c4cccs4)cc3)[C@@](NC(=O)c3ccc(NC(=O)OC(C)(C)C)cc3)(C(=O)O)[C@@H]2c2ccc(OC(=O)c3cccs3)cc2)cc1 |  |  | 63.7 | < 15 | 63.7 |
| COc1cc([C@H]2[C@](NC(=O)c3ccc(NC(=O)COCc4ccccc4)cc3)(C(=O)O)[C@@H](c3ccc(OC(=O)c4cccs4)c(OC)c3)[C@]2(NC(=O)c2ccc(NC(=O)COCc3ccccc3)cc2)C(=O)O)ccc1OC(=O)c1cccs1 | 1.9 |  | 57.5 | 45.9 | 12 |
| COc1cc([C@H]2[C@](NC(=O)c3ccc(NC(=O)Cc4ccccc4)cc3)(C(=O)O)[C@@H](c3ccc(OC(=O)c4cccs4)c(OC)c3)[C@]2(NC(=O)c2ccc(NC(=O)Cc3ccccc3)cc2)C(=O)O)ccc1OC(=O)c1cccs1 | 3.2 |  | 45.7 | 33.4 | 32 |
| COc1cc([C@H]2[C@](NC(=O)c3ccc(NC(=O)OC(C)(C)C)cc3)(C(=O)O)[C@@H](c3ccc(OCc4ccccc4)c(OC)c3)[C@]2(NC(=O)c2ccc(NC(=O)OC(C)(C)C)cc2)C(=O)O)ccc1OCc1ccccc1 |  | > 20 | 10 | 14.3 | < 15 |
| COc1cc([C@H]2[C@](NC(=O)c3ccc(NC(=O)OC(C)(C)C)cc3)(C(=O)O)[C@@H](c3ccc(OC(=O)Cc4ccccc4)c(OC)c3)[C@]2(NC(=O)c2ccc(NC(=O)OC(C)(C)C)cc2)C(=O)O)ccc1OC(=O)Cc1ccccc1 |  |  | 17.5 | 4.8 | 26 |
| COc1cc([C@H]2[C@](NC(=O)c3ccc(NC(=O)Nc4cccc(F)c4)cc3)(C(=O)O)[C@@H](c3ccc(OC(=O)c4cccs4)c(OC)c3)[C@]2(NC(=O)c2ccc(NC(=O)Nc3cccc(F)c3)cc2)C(=O)O)ccc1OC(=O)c1cccs1 |  | 2.71 | 3.2 | 4.7 | 7.7 |
| CC(C)(C)OC(=O)Nc1ccc(C(=O)N[C@]2(C(=O)O)[C@H](c3ccc(OC(=O)c4ccccc4)cc3)[C@@](NC(=O)c3ccc(NC(=O)OC(C)(C)C)cc3)(C(=O)O)[C@@H]2c2ccc(OC(=O)c3ccccc3)cc2)cc1 |  |  | 13.5 | 6.3 | 21.6 |
| COc1cc([C@H]2[C@](NC(=O)c3ccc(NC(=O)C(C)N)cc3)(C(=O)O)[C@@H](c3ccc(OC(=O)c4cccs4)c(OC)c3)[C@]2(NC(=O)c2ccc(NC(=O)C(C)N)cc2)C(=O)O)ccc1OC(=O)c1cccs1 (some centres undefined) | 16.2 |  | 35.2 | 27.9 | 48 |
